According to ChEMBL document CHEMBL4819096, “Antibacterial activity of noscapine analogs” (Bioorg Med Chem Lett, 2021):
Values after ≈ are worked out from the molar mass of the structure shown. Active and inactive are the calls of the source. The rule behind the calls is not given here.

Key:
[1] = test system: Morganella morganii; assay: Antibacterial activity against Morganella morganii R36 assessed as inhibition of bacterial growth measured after 16 to 20 hrs by two-fold serial microbroth dilution method; format: functional, organism-based; details: time 16-20 hrs
Procedure, shortened: (§1)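 Broth microdilution in LB and M9 medium. Inoculum adjusted to about 5 × 10⁵ cells/ml. Compound diluted twofold serially in microplate wells, then plates covered and incubated at 37 °C with shaking. Growth read as OD600. MIC taken as the lowest concentration giving no growth after 16–20 h.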

[2] = test system: Escherichia coli; assay: Antibacterial activity against Escherichia coli ATCC25922 assessed as inhibition of bacterial growth measured after 16 to 20 hrs by two-fold serial microbroth dilution method; format: functional, organism-based; details: ATCC 25922, time 16-20 hrs; procedure, shortened: as §1
[3] = test system: Escherichia coli; assay: Antibacterial activity against Escherichia coli assessed as inhibition of bacterial growth measured after 16 to 20 hrs by two-fold serial microbroth dilution method; format: functional; details: time 16-20 hrs; procedure, shortened: as §1
[4] = test system: Candida albicans; assay: Antibacterial activity against ampicillin/cefotaxime/tetracycline/ceftriaxone/fosfomycin-resistant Candida albicans 181210169-1 assessed as inhibition of fungal growth measured after 16 to 20 hrs by two-fold serial microbroth dilution method; format: functional, organism-based; details: time 16-20 hrs
Procedure, shortened: (§2)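 Broth microdilution MIC in LB and M9 medium. Inoculum adjusted to about 5 × 10⁵ cells/ml. Compound serially diluted twofold. Plates covered and incubated at 37 °C with shaking. OD600 read; MIC taken as the lowest concentration giving no growth after 16–20 h.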

[5] = test system: Pseudomonas aeruginosa; assay: Antibacterial activity against Pseudomonas aeruginosa R42 assessed as inhibition of bacterial growth measured after 16 to 20 hrs by two-fold serial microbroth dilution method; format: functional, organism-based; details: time 16-20 hrs; procedure, shortened: as §1
[6] = test system: Proteus vulgaris; assay: Antibacterial activity against Proteus vulgaris O41 assessed as inhibition of bacterial growth measured after 16 to 20 hrs by two-fold serial microbroth dilution method; format: functional, organism-based; details: time 16-20 hrs; procedure, shortened: as §1
[7] = test system: Proteus sp.; assay: Antibacterial activity against ampicillin/cefotaxime/tetracycline/ceftriaxone/fosfomycin-resistant Proteus sp. O14 assessed as inhibition of bacterial growth measured after 16 to 20 hrs by two-fold serial microbroth dilution method; format: functional, organism-based; details: time 16-20 hrs; procedure, shortened: as §2
[8] = test system: Klebsiella aerogenes; assay: Antibacterial activity against Enterobacter aerogenes R41 assessed as inhibition of bacterial growth measured after 16 to 20 hrs by two-fold serial microbroth dilution method; format: functional, organism-based; details: time 16-20 hrs; procedure, shortened: as §1
[9] = test system: Klebsiella oxytoca; assay: Antibacterial activity against Klebsiella oxytoca R48 assessed as inhibition of bacterial growth measured after 16 to 20 hrs by two-fold serial microbroth dilution method; format: functional, organism-based; details: time 16-20 hrs; procedure, shortened: as §1
[10] = test system: Hafnia alvei; assay: Antibacterial activity against Ampicillin resistant Hafnia alvei O31 assessed as inhibition of bacterial growth measured after 16 to 20 hrs by two-fold serial microbroth dilution method; format: functional, organism-based; details: time 16-20 hrs; procedure, shortened: as §2
[11] = test system: Citrobacter koseri; assay: Antibacterial activity against Citrobacter koseri R38 assessed as inhibition of bacterial growth measured after 16 to 20 hrs by two-fold serial microbroth dilution method; format: functional, organism-based; details: time 16-20 hrs; procedure, shortened: as §1
[12] = test system: Bacillus subtilis; assay: Antibacterial activity against Bacillus subtilis 3HM assessed as inhibition of bacterial growth measured after 16 to 20 hrs by two-fold serial microbroth dilution method; format: functional, organism-based; details: time 16-20 hrs; procedure, shortened: as §1
[13] = test system: Pseudomonas aeruginosa; assay: Antibacterial activity against ampicillin/cefotaxime-resistant Pseudomonas aeruginosa ATCC 27853 assessed as inhibition of bacterial growth measured after 16 to 20 hrs by two-fold serial microbroth dilution method; format: functional, organism-based; details: time 16-20 hrs; procedure, shortened: as §2
[14] = test system: Escherichia coli; assay: Antibacterial activity against ampicillin/cefotaxime/tetracycline/ceftriaxone-resistant Escherichia coli mx7 assessed as inhibition of bacterial growth measured after 16 to 20 hrs by two-fold serial microbroth dilution method; format: functional, organism-based; details: time 16-20 hrs; procedure, shortened: as §2
[15] = test system: Staphylococcus aureus; assay: Antibacterial activity against Fosfomycin resistant Staphylococcus aureus ATCC USA 206 assessed as inhibition of bacterial growth measured after 16 to 20 hrs by two-fold serial microbroth dilution method; format: functional, organism-based; details: time 16-20 hrs; procedure, shortened: as §2
[16] = test system: Aeromonas; assay: Antibacterial activity against Aeromonas sp. O9 assessed as inhibition of bacterial growth measured after 16 to 20 hrs by two-fold serial microbroth dilution method; format: functional, organism-based; details: time 16-20 hrs; procedure, shortened: as §1
[17] = test system: Enterobacter; assay: Antibacterial activity against Enterobacter sp. O54 assessed as inhibition of bacterial growth measured after 16 to 20 hrs by two-fold serial microbroth dilution method; format: functional, organism-based; details: time 16-20 hrs; procedure, shortened: as §1
[18] = test system: Klebsiella pneumoniae; assay: Antibacterial activity against ampicillin/fosfomycin-resistant Klebsiella pneumonia 181210171-2 assessed as inhibition of bacterial growth measured after 16 to 20 hrs by two-fold serial microbroth dilution method; format: functional, organism-based; details: time 16-20 hrs; procedure, shortened: as §2
[19] = test system: Enterobacter cloacae; assay: Antibacterial activity against ampicillin/cefotaxime/tetracycline/ceftriaxone-resistant Enterobacter cloacae O3 assessed as inhibition of bacterial growth measured after 16 to 20 hrs by two-fold serial microbroth dilution method; format: functional, organism-based; details: time 16-20 hrs; procedure, shortened: as §2
[20] = Cytotoxicity against human HEK293 cells assessed as reduction in cell viability measured after 28 hrs by PrestoBlue reagent based fluorescence analysis
Procedure, shortened: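 HEK293 cells seeded at 25*10³ per well in DMEM with 10% FBS, 2 mM L-Glu and 50 µg/ml gentamicin. Cells held 24 h at 37 °C, 5% CO2 before compound was added (final DMSO 0.1%), then incubated 28 h. Viability read by PrestoBlue fluorescence at 590 nm, expressed relative to 0.1% DMSO control (100%). CC50 derived by curve fitting.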

[21] = test system: HEK293; assay: Induction of cell cycle arrest in human HEK293 cells assessed as increase in accumulation of apoptotic cells at sub G1 phase at 14.9 uM after 24 hrs by propidium iodide staining based flow cytometry; details: hek293, 24 h
Procedure, shortened: (§3)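 HEK293 cells exposed to compound or vehicle (0.1% DMSO), then harvested by centrifugation (400 × g, 5 min). Fixed/permeabilized in ice-cold 70% ethanol for 24 h at −20 °C, PBS-washed twice, treated with RNase A (0.5 mg/ml) for 5 min at room temperature, then PI (50 µg/ml) for 30 min. DNA content measured by flow cytometry on a linear scale. At least duplicate runs; mean ± S.E.M.; Wilcoxon test versus vehicle.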

[22] = test system: HEK293; assay: Induction of cell cycle arrest in human HEK293 cells assessed as increase in accumulation of cells at G2/M phase at 14.9 uM after 24 hrs by propidium iodide staining based flow cytometry; details: hek293, 24 h; procedure, shortened: as §3
[23] = test system: HEK293; assay: Induction of cell cycle arrest in human HEK293 cells assessed as decrease in accumulation of cells at G1 phase at 14.9 uM measured after 24 hrs by propidium iodide staining based flow cytometry; details: hek293, 24 h; procedure, shortened: as §3
[24] = test system: HEK293; assay: Induction of cell cycle arrest in human HEK293 cells assessed as increase in accumulation of apoptotic cells at sub G1 phase at 12.6 uM after 72 hrs by propidium iodide staining based flow cytometry; details: hek293, 72 h; procedure, shortened: as §3
[25] = test system: HEK293; assay: Induction of cell cycle arrest in human HEK293 cells assessed as increase in accumulation of cells at S phase at 12.6 uM after 24 hrs by propidium iodide staining based flow cytometry; details: hek293, 24 h; procedure, shortened: as §3

CCOc1ccc(/C=C/C(=O)CC2c3c(cc4c(c3OC)OCO4)CC[N+]2(C)C)cc1 (stereo not given)
Activity [1]: inactive
Activity [2]: inactive
MIC [3]: 90.7 µM
Activity [4]: inactive
Activity [5]: inactive
Activity [6]: Active
Activity [7]: inactive
Activity [8]: inactive
Activity [9]: inactive
Activity [10]: inactive
Activity [11]: inactive
Activity [12]: inactive
Activity [13]: inactive
Activity [14]: inactive
Activity [15]: Active
Activity [16]: inactive
Activity [17]: inactive
Activity [18]: inactive
Activity [19]: inactive
CC50 at 28 h [20]: 17.8 µM

COc1c2c(cc3c1C(CC(=O)c1ccc4c5c(cccc15)CC4)[N+](C)(C)CC3)OCO2 (stereo not given)
Activity [1]: inactive
Activity [2]: inactive
MIC [3]: 12.2 µM
Activity [4]: inactive
Activity [5]: inactive
Activity [6]: inactive
Activity [7]: inactive
Activity [8]: inactive
Activity [9]: inactive
Activity [10]: inactive
Activity [11]: inactive
Activity [12]: Active
Activity [13]: inactive
Activity [14]: inactive
Activity [15]: inactive
Activity [16]: inactive
Activity [17]: inactive
Activity [18]: inactive
Activity [19]: inactive
CC50 at 28 h [20]: 17 µM

COc1c2c(cc3c1C(CC(=O)c1c(O)n(C)c(=S)n(C)c1=O)N(C)CC3)OCO2 (stereo not given)
Activity [1]: inactive
Activity [2]: inactive
MIC [3]: 115 µM (≈ 50 µg/mL)
Activity [4]: Active
Activity [5]: inactive
Activity [6]: inactive
Activity [7]: inactive
Activity [8]: inactive
Activity [9]: inactive
Activity [10]: inactive
Activity [11]: inactive
Activity [12]: Active
Activity [13]: inactive
Activity [14]: inactive
Activity [15]: Active
Activity [16]: inactive
Activity [17]: Active
Activity [18]: inactive
Activity [19]: inactive
CC50 at 28 h [20]: > 100 µM

COc1c2c(cc3c1C(CC(=O)c1ccc(CC(C)C)cc1)[N+](C)(C)CC3)OCO2 (stereo not given)
Activity [1]: Active
Activity [2]: Active
MIC [3]: 23.3 µM
Activity [4]: Active
Activity [5]: Active
Activity [6]: Active
Activity [7]: Active
Activity [8]: Active
Activity [9]: Active
Activity [10]: Active
Activity [11]: Active
Activity [12]: Active
Activity [13]: inactive
Activity [14]: Active
Activity [15]: Active
Activity [16]: Active
Activity [17]: Active
Activity [18]: Active
Activity [19]: Active
CC50 at 28 h [20]: 13.3 µM

COc1c2c(cc3c1C(CC(=O)/C=C/C1=C(C)CCCC1(C)C)[N+](C)(C)CC3)OCO2.[I-] (stereo not given)
Activity [1]: Active
Activity [2]: Active
MIC [3]: 22.6 µM
Activity [4]: Active
Activity [5]: Active
Activity [6]: inactive
Activity [7]: inactive
Activity [21]: Toxic
Activity [8]: Active
Activity [9]: Active
Activity [10]: Active
Activity [11]: inactive
Activity [12]: Active
Activity [22]: Toxic
Activity [13]: inactive
Activity [23]: Toxic
Activity [14]: Active
Activity [15]: Active
Activity [16]: Active
Activity [17]: inactive
Activity [18]: Active
Activity [19]: Active
CC50 at 28 h [20]: 14.9 µM

COc1c2c(cc3c1C(CC(=O)/C=C/C1CC=C(C)CC1C)[N+](C)(C)CC3)OCO2 (stereo not given)
Activity [1]: Active
Activity [2]: Active
MIC [3]: 46.3 µM
Activity [4]: Active
Activity [5]: inactive
Activity [6]: inactive
Activity [7]: inactive
Activity [8]: inactive
Activity [9]: inactive
Activity [10]: inactive
Activity [11]: inactive
Activity [12]: Active
Activity [13]: inactive
Activity [14]: Active
Activity [15]: Active
Activity [16]: inactive
Activity [17]: inactive
Activity [18]: inactive
Activity [19]: inactive
CC50 at 28 h [20]: 10.4 µM

COc1c2c(cc3c1C(CC(=O)/C=C/C1C(C)=CCCC1(C)C)[N+](C)(C)CC3)OCO2 (stereo not given)
Activity [1]: inactive
Activity [2]: inactive
MIC [3]: 22.6 µM
Activity [4]: inactive
Activity [5]: inactive
Activity [6]: inactive
Activity [7]: inactive
Activity [8]: inactive
Activity [9]: inactive
Activity [10]: inactive
Activity [11]: inactive
Activity [12]: Active
Activity [13]: inactive
Activity [14]: inactive
Activity [15]: inactive
Activity [16]: inactive
Activity [17]: inactive
Activity [18]: inactive
Activity [19]: inactive
CC50 at 28 h [20]: 16.2 µM

CCCc1ccc(C(=O)CC2c3c(cc4c(c3OC)OCO4)CC[N+]2(C)C)cc1.[I-] (stereo not given)
Activity [1]: Active
Activity [2]: Active
MIC [3]: 11.3 µM
Activity [4]: Active
Activity [5]: Active
Activity [6]: Active
Activity [7]: Active
Activity [8]: Active
Activity [9]: inactive
Activity [10]: Active
Activity [11]: inactive
Activity [12]: Active
Activity [13]: inactive
Activity [14]: Active
Activity [15]: Active
Activity [24]: Toxic
Activity [25]: Toxic
Activity [16]: Active
Activity [17]: Active
Activity [18]: Active
Activity [19]: Active
CC50 at 28 h [20]: 12.6 µM
